From PubChem BioAssay
SR-BI DiI-HDL act: activators of SR-BI mediated DiI-HDL uptake, primary screen, ldlA[mSR-BI] CHO cells, DiI fluorescence | 3 h; 100 = double the neutral-control signal | hit rate 0.096% among 320,000 | activation, % at 12.5 µM;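 active = mean replicate activation of at least 60% and every replicate at or above 60%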;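 also: 0% = median plate neutral-control signal and 100% = twice that signal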
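system = CHO ldlA[mSR-BI] cells, LDL receptor-null, SR-BI overexpressing | medium = Ham's F12 with 0.5% BSA, HEPES 25 mM, pH 7.4 | probe or stimulus = DiI-HDL 10 µg/mL | compound dosing = single-point compound dose | incubation = compound exposure 3 h, 37 °C | technique = DiI fluorescence, bottom read | read-out = cell-associated DiI fluorescence as measure of HDL uptake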
SR-BI HDL uptake: inhibitors of SR-BI mediated HDL lipid uptake, primary screen, ldlA[mSR-BI] cells, fluorescence, single point; inhibition, % at 12.5 µM; hit rate 0.96% among 320,000; ldlA[mSR-BI] CHO cells, DiI-HDL uptake fluorescence, 3 h;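 active = mean replicate inhibition of at least 70% and a set share of replicates each scoring 70 or more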;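 also: 0% = median of neutral control wells and 100% = median of positive control wells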
Target sequence (Q61009 whole entry, looked up): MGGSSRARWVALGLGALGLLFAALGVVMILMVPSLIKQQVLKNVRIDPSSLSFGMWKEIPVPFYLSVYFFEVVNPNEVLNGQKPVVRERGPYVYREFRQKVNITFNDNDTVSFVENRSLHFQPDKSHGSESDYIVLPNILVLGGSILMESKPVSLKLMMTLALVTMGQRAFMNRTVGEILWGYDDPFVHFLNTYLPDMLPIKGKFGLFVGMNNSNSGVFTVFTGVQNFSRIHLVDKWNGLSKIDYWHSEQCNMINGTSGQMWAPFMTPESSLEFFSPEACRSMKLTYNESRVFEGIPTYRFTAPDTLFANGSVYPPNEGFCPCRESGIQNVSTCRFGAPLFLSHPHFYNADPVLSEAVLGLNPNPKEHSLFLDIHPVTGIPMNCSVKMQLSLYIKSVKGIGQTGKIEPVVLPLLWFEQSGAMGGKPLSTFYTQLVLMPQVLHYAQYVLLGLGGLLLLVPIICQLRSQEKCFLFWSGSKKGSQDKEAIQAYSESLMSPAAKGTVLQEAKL
H9c2 TAG inh: inhibitors of triacylglycerol accumulation, primary screen, cell-based, uHTS, fluorescence, H9c2; H9c2 cells, Nile Red lipid (TAG) fluorescence; cells loaded with 200 µM oleic acid; inhibition, % at 12.5 µM; hit rate 0.66% among 230,000; AID 651582, 2012;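 active = pattern-corrected inhibition of lipid staining of at least 50% with the nuclear-stain viability signal not falling by more than 50%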;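 also: 0% = DMSO wells and 100% = triacsin C control wells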
Vif imaging: HIV Vif self-association inhibitors, primary screen, imaging, HEK293T, single point; HEK293T cells, Vif self-association by quenched fluorescence, 24 h; inhibition, % at 7.49 µM; hit rate 0.35% among 340,000; in the data active = inhibition above about 50%, passing the limit was not always enough
SMARCA2 activ: SMARCA2 (BRM) function activators, primary screen, cell-based, luminescence, high throughput | activation, % at 9.1 µM | AID 652017, 2013 | MG213 cells, MMTV-luciferase reporter, dexamethasone, overnight | hit rate 1% among 370,000; in the data active = activation above about 7.8%;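 also: 0% = vehicle wells and 100% = reference activator wells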
Numbers without * were called inactive; . = no result given. Only some compounds are listed: those with a hit (about 2.5% of all), similar ones and a draw of the others.

SMILES	SR-BI DiI-HDL act	SR-BI HDL uptake	H9c2 TAG inh	Vif imaging	SMARCA2 activ
COCCN1C(=O)C2=C(C1=O)C1N(C)c3ccccc3[C@@]13C[C@@H](CO)N(C(=O)CCC(=O)OC)C3=N2 (stereo partly specified)	.	.	.	.	-2
Cc1cc(C)cc(C(=O)Nc2ccc(N3CCCC3)cc2)c1	-87	87*	3	3	1
CCCCCC(=O)Nc1ccc(Cc2ccncc2)cc1	-12	12	.	80*	-4
COc1c2ccoc2nc2c(OC)c(OC[C@@H](O)C(C)(C)O)ccc12	-12	12	-31	57*	-3
CCOc1ccccc1-c1nc(-c2cc3ccc(C)cc3[nH]c2=O)no1	-43	43	.	-1	-2
CC(C)n1cc(/C=C2\NC(=O)N(c3cccc(Cl)c3)C2=O)c2ccccc21	-98	98*	.	2	0
Cc1ccc(Cl)cc1N1CCN(C(c2cccnc2)c2nnnn2C2CCCCC2)CC1 (stereo unspecified)	-28	28	.	71*	-1
O=C(NCC1COc2ccccc2O1)c1ccc(NC(=O)c2cccc(F)c2)cc1 (stereo unspecified)	.	.	.	.	-2
C=CC[C@]12C[C@@]3(O[C@H](C4CCCCC4)N=C3C[C@H](c3ccc(OC)cc3)[C@H]1C)N(Cc1ccncc1)C2=O	.	.	.	.	0
Cc1ccc(N2CCN(C(=S)c3ccc(N(C)C)cc3)CC2)cc1	26	-26	.	66*	3
O=C(CSc1nnc(Cc2ccsc2)o1)c1ccccc1	.	.	-16	16	7.8*
Cc1ccc(Cl)cc1N1CCN(C(c2ccc(C#N)cc2)c2nnnn2C2CCCC2)CC1 (stereo unspecified)	-33	33	.	11	-2
Cc1ccccc1C(=O)N[C@@H](Cc1cccnc1)C(=O)N1CCC[C@H]1C(=O)NCCc1ccccc1Cl	.	.	.	.	2
C/C(=N\NC(=O)CNC(=O)c1ccc(Br)cc1)c1ccco1	-1	1	.	-7	-1
O=C(NNc1ccc(O)cc1)c1ccc(Br)cc1	7	-7	.	-12	-1
Cc1ccsc1/C=N/NC(=O)c1ccncc1	-32	32	13	8	5
CCC(C)Sc1ccc([C@H]2N[C@@](CC(C)C)(C(=O)OC)[C@H]3C(=O)N(C)C(=O)[C@@H]23)cc1 (stereo partly specified)	-79	79*	33	7	0
COc1ccccc1Cc1c(-c2ccccc2)nc2ccc(Br)cn12	.	.	.	.	0
COc1ccc(/C=N/Nc2nncc3ccccc23)c(OC)c1	-76	76*	.	2	1
CSc1nc(Cc2ccccc2)cc(=O)[nH]1	11	-11	3	8	3
C[C@@H]1CN([C@@H](C)CO)C(=O)CCCn2cc(nn2)CO[C@H]1CN(C)C(=O)Nc1cccc(F)c1	.	.	.	.	0
CN(CC(=O)NCCc1ccc(F)cc1)Cc1cccs1	15	-15	0	-6	7.8*
CCCC[C@H]1C2CC(OC(=O)Nc3ccc(C#N)cc3)C(C2)[C@H]2CCCCN21 (stereo partly specified)	.	.	.	.	-2
CC(C)C[C@H]1COc2ccc(Cl)cc2S(=O)(=O)N1	.	.	.	.	-2
CC(C)(C)c1ccc(OCCCC(=O)NNC(=O)c2ccccc2O)cc1	-120	120*	1	1	-4
SMILES	SR-BI DiI-HDL act	SR-BI HDL uptake	H9c2 TAG inh	Vif imaging	SMARCA2 activ
CC(=O)N1Cc2ccccc2CC1C(=O)OCC(=O)c1c(N)n(C)c(=O)n(C)c1=O (stereo unspecified)	6	-6	2	-6	-2
CC1(c2nnnn2Cc2ccccc2)CN(S(C)(=O)=O)CC(=O)N1Cc1cccs1 (stereo unspecified)	.	.	.	.	-2
Cn1nc(C(C)(C)C)cc1C(=O)NCC1CCN(C(=O)C(=O)c2cc3ccccc3o2)CC1	.	.	.	.	-7
O=C1[C@@H]2Cc3c([nH]c4ccccc34)C(c3cccc([N+](=O)[O-])c3)N2C(=O)CN1C1CCN(Cc2ccccc2)CC1 (stereo partly specified)	-62	62	.	-4	-4
CC(C)(C)c1ccc(OCc2ccc(C(=O)N/N=C3\CC4CC=CC34)cc2)cc1 (stereo unspecified)	-79	79*	.	3	-4
COCCN=C1Sc2ccccc2[C@@H]2C[C@H]3[C@H](CON3C)CN12	.	.	.	.	1
Cc1ccc(-c2[nH]ncc2/C=N/n2c(COc3ccccc3)nc3ccccc3c2=O)cc1	-25	25	.	7	-1
